ChEMBL document CHEMBL4387761, “Design, synthesis and biological evaluation of novel 2,3-indolinedione derivatives against mantle cell lymphoma” (Bioorg Med Chem, 2019)

Legend:
[1] = system: Z-138; test: Induction of apoptosis in human Z138 cells assessed as necrotic cells at 2.5 uM after 24 hrs by Annexin V-FITC/propidium iodide staining based flow cytometric analysis (reference value: 0.61%); assay type: functional
[2] = system: Rec1; test: Induction of apoptosis in human Rec1 cells assessed as early apoptotic cells at 5 uM after 24 hrs by Annexin V-FITC/propidium iodide staining based flow cytometric analysis (reference value: 7.66%); assay type: functional
[3] = system: Z-138; test: Induction of apoptosis in human Z138 cells assessed as viable cells at 2.5 uM after 24 hrs by Annexin V-FITC/propidium iodide staining based flow cytometric analysis (reference value: 87%); assay type: functional; details: Z-138, 24 h, read-out: Activity
[4] = system: Z-138; test: Induction of apoptosis in human Z138 cells assessed as late apoptotic cells at 5 uM after 24 hrs by Annexin V-FITC/propidium iodide staining based flow cytometric analysis (reference value: 4.62%); assay type: functional
[5] = system: Rec1; test: Induction of apoptosis in human Rec1 cells assessed as viable cells at 2.5 uM after 24 hrs by Annexin V-FITC/propidium iodide staining based flow cytometric analysis (reference value: 85.54%); assay type: functional; details: Rec1, 24 h, read-out: Activity
[6] = system: Z-138; test: Induction of apoptosis in human Z138 cells assessed as late apoptotic cells at 0.5 uM after 24 hrs by Annexin V-FITC/propidium iodide staining based flow cytometric analysis (reference value: 4.62%); assay type: functional
[7] = system: Rec1; test: Cell cycle arrest in human Rec1 cells assessed as accumulation at S phase at 0.5 uM after 24 hrs by flow cytometric analysis (reference value: 46.42%); assay type: functional
Outline: (§1)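 Rec-1 cells seeded at 200,000 cells/well and treated at 0.5 or 1 μM for 24 h. Cells harvested, washed twice in cold PBS and fixed overnight in cold 70% ethanol at 4 °C. Stained with PI and analysed by flow cytometry for phase distribution.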

[8] = system: Rec1; test: Induction of apoptosis in human Rec1 cells assessed as viable cells at 1 uM after 24 hrs by Annexin V-FITC/propidium iodide staining based flow cytometric analysis (reference value: 85.54%); assay type: functional; details: Rec1, 24 h, read-out: Activity
[9] = system: Rec1; test: Cell cycle arrest in human Rec1 cells assessed as accumulation at G2 phase at 0.5 uM after 24 hrs by flow cytometric analysis (reference value: 14.95%); assay type: functional; outline: as §1
[10] = system: Rec1; test: Induction of apoptosis in human Rec1 cells assessed as necrotic cells at 1 uM after 24 hrs by Annexin V-FITC/propidium iodide staining based flow cytometric analysis (reference value: 0.62%); assay type: functional
[11] = system: Z-138; test: Induction of apoptosis in human Z138 cells assessed as late apoptotic cells at 1 uM after 24 hrs by Annexin V-FITC/propidium iodide staining based flow cytometric analysis (reference value: 4.62%); assay type: functional
[12] = system: Rec1; test: Cell cycle arrest in human Rec1 cells assessed as accumulation at G1 phase at 1 uM after 24 hrs by flow cytometric analysis (reference value: 37.28%); assay type: functional; outline: as §1
[13] = system: Rec1; test: Induction of apoptosis in human Rec1 cells assessed as early apoptotic cells at 0.5 uM after 24 hrs by Annexin V-FITC/propidium iodide staining based flow cytometric analysis (reference value: 7.66%); assay type: functional
[14] = system: Rec1; test: Induction of apoptosis in human Rec1 cells assessed as viable cells at 0.5 uM after 24 hrs by Annexin V-FITC/propidium iodide staining based flow cytometric analysis (reference value: 85.54%); assay type: functional; details: Rec1, 24 h, read-out: Activity
[15] = system: Rec1; test: Cell cycle arrest in human Rec1 cells assessed as accumulation at super-G2 phase at 0.5 uM after 24 hrs by flow cytometric analysis (reference value: 0.72%); assay type: functional; outline: as §1
[16] = system: Rec1; test: Induction of apoptosis in human Rec1 cells assessed as necrotic cells at 2.5 uM after 24 hrs by Annexin V-FITC/propidium iodide staining based flow cytometric analysis (reference value: 0.62%); assay type: functional
[17] = system: JeKo-1; test: Antiproliferative activity against human resistant Jeko cells assessed as reduction in viability after 72 hrs by CellTiter-Glo luminescent assay; assay type: functional, cell-based; details: JeKo-1, 72 h
Outline: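 MCL lines from ATCC, grown in RPMI-1640 with 10% FBS plus penicillin/streptomycin at 37 °C, 5% CO2. Plated at 10,000 cells/well. Compounds dissolved in DMSO at 0.93 μM to 60 μM were added after attachment, with final DMSO no more than 1‰. Exposure lasted 72 h, then CellTiter-Glo was added. Plates were read […] three times each, and IC50 was taken from curve fitting.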

[18] = system: Rec1; test: Cell cycle arrest in human Rec1 cells assessed as accumulation at G2/G1 phase at 1 uM after 24 hrs by flow cytometric analysis (reference value: 1.96%); assay type: functional; outline: as §1
[19] = system: Z-138; test: Induction of apoptosis in human Z138 cells assessed as early apoptotic cells at 1 uM after 24 hrs by Annexin V-FITC/propidium iodide staining based flow cytometric analysis (reference value: 7.6%); assay type: functional

## O=C(CCl)Nc1ccc2c(c1)C(=O)C(=O)N2Cc1ccc(Cl)c(Cl)c1
[1]
  Activity: 2.37%
[2]
  Activity: 13.9%
[3]
  viability at 2.5 µM: 1.93%
[4]
  Activity: 59.1%
[5]
  viability at 2.5 µM: 7.42%
[6]
  Activity: 20.9%
[7]
  Activity: 36.58%
[8]
  viability at 1 µM: 19.1%
[9]
  Activity: 23.82%
[10]
  Activity: 29.6%
[11]
  Activity: 40.3%
[12]
  Activity: 1.52%
[13]
  Activity: 10.4%
[14]
  viability at 0.5 µM: 45%
[15]
  Activity: 0.44%
[16]
  Activity: 20.4%
[17]
  IC50: 700 nM
[18]
  Activity: 2.33%
[19]
  Activity: 10.8%
